High-throughput results deposited in PubChem BioAssay by The Scripps Research Institute Molecular Screening Center.
TCR CD3 inh: inhibitors of human TCR-CD3 interaction | AID 651800 | inhibition, % at 9.4 µM | hit rate 0.37% among 360,000 | TAMRA-labeled TCR probe fluorescence, biochemical; in the data active means inhibition above about 19%;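 further: recombinant mutant TCR 2C K166C tagged with TAMRA read by polarization; 0% = receptor in buffer alone and 100% = receptor with positive control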
PRMT1 FP inh: PRMT1 (human) inhibition, primary screen. Q99873. recombinant PRMT1, activity-based probe fluorescence polarization. inhibition, % at 2.79 µM. hit rate 1.3% among 370,000. AID 652257;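 active means inhibition above about 21% made by adding two undisclosed values, limit read from the data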
Target sequence (Q99873 whole entry, looked up): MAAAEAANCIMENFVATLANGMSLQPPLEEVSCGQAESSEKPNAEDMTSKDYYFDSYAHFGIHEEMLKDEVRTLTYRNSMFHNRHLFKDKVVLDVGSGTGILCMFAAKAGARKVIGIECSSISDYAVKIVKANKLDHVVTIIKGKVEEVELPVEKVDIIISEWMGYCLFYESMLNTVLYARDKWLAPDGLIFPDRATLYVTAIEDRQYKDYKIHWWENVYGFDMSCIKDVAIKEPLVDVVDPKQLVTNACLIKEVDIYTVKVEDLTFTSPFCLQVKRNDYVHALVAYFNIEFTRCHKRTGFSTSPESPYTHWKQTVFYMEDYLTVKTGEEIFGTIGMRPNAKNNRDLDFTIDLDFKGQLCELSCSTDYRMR
SIAE primary: blocks human sialic acid acetylesterase; SIAE FP-Rh probe binding, fluorescence polarization; inhibition, % at 9.66 µM; hit rate 0.69% among 370,000;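 active means inhibition above a cutoff: mean of compounds within the control limits plus 3 SD of those, cut at about 17% in these data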;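 further: 0% = plate median of compound wells and 100% = probe without SIAE protein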
rCAG binder: binds r(CAG) RNA repeats; hit rate 1.3% among 370,000; inhibition, % at 3 µM; AID 651821; r(CAG) RNA repeat, TO-PRO-1 dye displacement fluorescence;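 active means inhibition above the plate cutoff, the mean of all test compounds on that plate plus 3 SD, cut at about 35% in these data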;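 further: 0% = DMSO alone and 100% = 100 µM mitoxantrone as full dye displacement; higher means more dye released from RNA so lower well fluorescence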
ABHD4 inh: ABHD4 (mouse) inhibition, primary FP screen | inhibition, % at 8.92 µM | Q8VD66 | hit rate 0.54% among 370,000 | purified mABHD4, FP-Rh probe fluorescence polarization | AID 720543;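 active means inhibition exceeding the mean over every tested compound plus 3 SD, cut at about 30% in these data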;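 further: 0% = plate median of compound wells and 100% = S159A mutant with DMSO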
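Doses – 8.92 µM, single dose · Material – wild-type mouse ABHD4 protein · Replication – single well per compound (singlicate) · Measure – percent inhibition of probe binding, normalized to plate controls · Schedule – 45 min compound pre-incubation plus 60 min probe step, 25 °C · Detection – fluorescence polarization with parallel and perpendicular emission, 525/598 nm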
PRMT1 inh conf: confirmation of human PRMT1 inhibitors | shares compounds with PRMT1 FP inh | AID 687036 | recombinant His-PRMT1, activity-based probe fluorescence polarization | inhibition, % at 2.79 µM | hit rate 42% among 3,300;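 active means mean inhibition across replicates above the hit cutoff derived for the earlier primary screen, cut at about 22% in these data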
* hit, by the source's call; nt = no result shown. An excerpt weighted towards active compounds, which were near 3.3% of everything screened.

SMILES	TCR CD3 inh	PRMT1 FP inh	SIAE primary	rCAG binder	ABHD4 inh	PRMT1 inh conf
O=C(COc1cccnc1[N+](=O)[O-])Nc1c(Cl)cccc1Cl	1	3	9	8	-1	nt
CCCCCC(=O)Nc1cc(S(=O)(=O)N2CCCCC2)ccc1N1CCCCC1	-6	3	3	2	-11	nt
COC(=O)[C@]12C[C@H](CC(=O)NCc3ccccc3)C(=O)N(Cc3ccco3)C1=C[C@H](C1CCCC1)O[C@@H]2C	nt	-4	4	-1	-3	nt
COc1cccc(-c2nnc3n2N=C(c2ccc(Cl)cc2)CS3)c1	nt	4	5	3	5	nt
CCN(CC)C(=S)SCC(=O)Nc1nc(=O)c2ccccc2s1	-1	44*	1	9	3	-6
c1cn2cc(-c3ccc4c(c3)OCO4)nc2s1	-1	35*	5	-2	-3	46*
CC(=O)NCCNc1nc(NCC2CC2)nc2cc(-c3ccccc3)sc12	-1	0	1	1	7	nt
Cc1noc(NS(=O)(=O)c2ccc(NC(=O)CSc3n[nH]c(-c4ccccc4)n3)cc2)c1C	-2	6	-1	34	-5	nt
COc1cccc(Nc2nc(-c3sc(N)nc3C)cs2)c1	-1	18	1	32	0	nt
Clc1nssc1=Nc1ccc(Br)cc1	4	72*	10	3	4	93*
CCCCCC(O)CCCC(=O)O (stereo unspecified)	10	-4	2	3	2	nt
COc1ccc(S[C@]2(C(=O)N3CCOCC3)CC(=O)N(C(=O)c3ccccc3)[C@@H]2c2ccc(OC)cc2)cc1	nt	80*	8	8	2	77*
c1coc(-c2cc3nc(NCc4ccc5c(c4)OCO5)ccn3n2)c1	-9	32*	3	21	0	10
N#Cc1ccc(Cn2ccc3ccc(-c4ccc5ccn(C(=O)C6CCCCC6)c5c4)cc32)cc1	nt	4	-9	22	5	nt
CC1(C)c2ccccc2N2CC(=O)N(CC(N)=O)C21C (stereo unspecified)	-45	56*	-254	-52	-184	14
O=C(COc1ccc(F)cc1Cl)Nc1nnc(-c2ccc(F)c(F)c2)o1	nt	-1	-3	nt	-11	nt
CCOC(=O)N1CCN(C(=O)c2cc3sccc3n2C)CC1	2	4	0	-4	4	nt
Cc1cccc(N2CCN(C(=O)c3cc(S(=O)(=O)N(C)C)ccc3Cl)CC2)c1C	nt	3	3	nt	11	nt
COc1ccc(/C=C2\SC(=S)N(N3CCOCC3)C2=O)c(OC)c1	0	1	-8	1	3	nt
COCCCNC(=O)C[C@H]1C[C@@]2(C(=O)OC)C(=C[C@H](C(C)(C)C)O[C@@H]2C)N(Cc2cccc3ccccc23)C1=O	nt	-6	-4	0	0	nt
CC(=O)NC1=NC(=O)/C(=C/c2cc(C)n(-c3cccc(C(=O)O)c3)c2C)S1	7	57*	-4	24	9	9
COc1ccc(N2C(=O)CC(Sc3ccccc3C(=O)O)C2=O)c([N+](=O)[O-])c1 (stereo unspecified)	-3	100*	1	16	8	55*
Fc1cccc(/C=C2\CCCC3=C2NC(=S)NC3c2cccc(F)c2)c1 (stereo unspecified)	-9	64*	0	12	-2	18
CCCOc1ccc(N2C(=O)CC(NCCc3ccc(S(N)(=O)=O)cc3)C2=O)cc1 (stereo unspecified)	2	51*	4	5	6	-2
O=C(CCl)Nc1ncc(S(=O)(=O)c2ccc([N+](=O)[O-])cc2)s1	-3	33*	3	5	4	3
SMILES	TCR CD3 inh	PRMT1 FP inh	SIAE primary	rCAG binder	ABHD4 inh	PRMT1 inh conf
CCOC(=O)N1C(=O)C[C@](Sc2ccc(OC)cc2)(C(=O)N(C)C)[C@H]1c1ccc(OC)cc1	nt	46*	2	3	0	37*
O=C(O)/C(=C\c1ccco1)NC(=O)c1cccc2ccccc12	-2	33*	0	18	9	7
O=[N+]([O-])c1ccccc1S(=O)(=O)N1CCC(c2cn3ccccc3n2)CC1	nt	8	-3	9	5	nt
Cc1ccccc1NC(=O)c1cccc2c1-c1ccccc1C2=O	nt	1	-1	2	4	nt
Cc1cccc(NC(=O)C2C3C=CC(O3)C2C(=O)O)c1C (stereo unspecified)	9	33*	-2	-1	7	0
Cc1cc(/C=C2\Sc3ccccc3N2C)cc(C)[n+]1CC1CCCO1 (stereo unspecified)	-6	100*	-1	9	-7	-1
O=S1(=O)CC=C(CSC(=S)NC2CCS(=O)(=O)C2)C1 (stereo unspecified)	1	26*	-12	-1	-6	91*
C=CCN1C(=O)N/C(=C/c2ccc(C)o2)C1=O	-3	63*	-3	-3	3	29*
CCOC(=O)C1CCCN(C2CC(=O)N(c3ccc(C(C)C)cc3)C2=O)C1 (stereo unspecified)	2	12	-3	-7	3	nt
Nc1ccc2nc(-c3ccccc3)cnc2c1	-4	31*	-2	-31	13	33*
COc1ccc(S(=O)(=O)N2CCCCC2c2cc(C(=O)Nc3ccccc3)no2)cc1 (stereo unspecified)	-5	-4	2	4	-13	nt
Cc1ccc[n+](-c2nc([O-])sc2C=O)c1	7	58*	-7	-113	0	62*
O=C(NCCCc1ccccc1)OC1CCC12CCC(c1ccccc1)CC2 (stereo unspecified)	nt	0	-5	6	-4	nt
c1ccc(Cn2c(SC3CCCCC3)nnc2-c2cccnc2)cc1	nt	2	-4	-2	8	nt
COC(=O)[C@]1(CNC(C)=O)CC(=O)N(C)[C@@H]1c1ccccc1	nt	2	-2	4	4	nt
O=S(=O)(Nc1ccccc1F)c1cccc(NC(=S)NCCN2CCOCC2)c1	1	73*	2	8	5	61*
COc1ccc(-n2ccnc(SCC(=O)NCc3ccccc3Cl)c2=O)cc1	-5	88*	9	3	8	14
COc1cc2cc(CN(Cc3ccc4c(c3)OCO4)C(=O)c3ccco3)c(=O)[nH]c2cc1OC	-5	45*	1	9	-1	4
COC(=O)[C@@]1(Cc2ccc(F)cc2)[C@H]2c3cc(C(=O)N4CCCC4)n(Cc4ccc(S(C)(=O)=O)cc4)c3C[C@H]2CN1C(=O)c1ccccc1	9	-1	1	9	6	nt
CC1(C)C=Cc2c(c3c(c4c(=O)c(-c5ccc(O)cc5)coc24)OC(C)(C)CC3)O1	7	2	-3	7	0	nt
COc1ccccc1Nc1n[nH]c(=S)s1	-1	47*	6	-1	4	8
